In the library only some 2.1% were active in any assay of this set; here they are far more common.
STEP block: inhibitors of human striatal-enriched phosphatase STEP; P54829; recombinant STEP, OMFP fluorogenic substrate, fluorescence; inhibition, % at 20 µM; hit rate 0.25% among 360,000; AID 588621;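 active means inhibition at 20 µM, scaled per plate between control wells, above about 37%, limit read from the data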;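 further: 0% = DMSO with enzyme and substrate and 100% = substrate only without enzyme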
Target sequence (P54829 whole entry, looked up): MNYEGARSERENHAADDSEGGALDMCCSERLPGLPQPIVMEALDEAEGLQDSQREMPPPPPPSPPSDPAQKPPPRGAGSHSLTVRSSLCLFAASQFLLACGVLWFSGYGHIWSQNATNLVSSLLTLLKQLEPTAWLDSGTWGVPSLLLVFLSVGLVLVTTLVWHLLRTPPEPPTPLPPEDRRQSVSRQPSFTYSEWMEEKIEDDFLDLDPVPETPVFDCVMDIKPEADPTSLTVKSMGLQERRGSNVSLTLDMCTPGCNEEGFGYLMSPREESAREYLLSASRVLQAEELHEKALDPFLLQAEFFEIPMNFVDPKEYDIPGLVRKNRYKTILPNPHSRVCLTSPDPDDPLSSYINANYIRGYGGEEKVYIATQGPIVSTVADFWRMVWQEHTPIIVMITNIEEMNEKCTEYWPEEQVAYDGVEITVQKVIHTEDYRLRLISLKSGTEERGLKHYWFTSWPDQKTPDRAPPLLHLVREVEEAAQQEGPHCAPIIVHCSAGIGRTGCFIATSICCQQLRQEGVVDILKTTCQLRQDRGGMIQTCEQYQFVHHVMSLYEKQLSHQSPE
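System: STEP (striatal-enriched tyrosine phosphatase) enzyme, cell-free; medium: Bis-Tris pH 6.0 buffer with DTT, detergent; dosing: 20 µM, 1% DMSO; times: reaction 20 min, ambient temperature; detection: fluorescence, 480/540 nm; read-out basis: normalized % inhibition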
LMPTP inh: blocks human LMPTP phosphatase. P24666. hit rate 0.22% among 360,000. inhibition, % at 20 µM. recombinant LMPTP-A, OMFP fluorogenic substrate, fluorescence intensity;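 active means compounds that cut the enzyme signal by at least half of the control window in the single-dose screen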;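 further: plate controls were DMSO wells with enzyme plus substrate for no effect and substrate without enzyme for full effect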
Target sequence (P24666 whole entry, looked up): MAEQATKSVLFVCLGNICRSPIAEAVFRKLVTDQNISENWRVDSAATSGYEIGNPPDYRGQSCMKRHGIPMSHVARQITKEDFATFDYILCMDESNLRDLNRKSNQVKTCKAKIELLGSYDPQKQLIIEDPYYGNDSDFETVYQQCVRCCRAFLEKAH
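material = LMPTP-A | quantity = 0.625 nM enzyme | reagent = OMFP substrate, 400 µM final | buffer or medium = Bis-Tris pH 6.0, DTT, detergent | detection = endpoint fluorescence intensity from OMFP dephosphorylation | dosing = single 20 µM dose | read-out basis = % inhibition relative to no-enzyme and uninhibited control wells | control set = no-enzyme and uninhibited controls | timing = 50 min at room temperature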
DNMT1 block: inhibitors of human DNMT1 | P26358 | DNMT1 molecular beacon, Hinp1I cleavage, fluorescence | inhibition (reported as % activation of signal), % at 10 µM | hit rate 0.83% among 360,000; in the data active means inhibition above about 50%
Scp-1 inhibitor: Scp-1 (human) phosphatase inhibition; Q9GZU7; Recombinant Scp1, phosphopeptide, malachite green phosphate absorbance; inhibition, % at 20 µM; hit rate 0.88% among 340,000; AID 493091;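 active means inhibition above about 50% at 20 µM, limit read from the data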;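 further: plate controls were DMSO wells with enzyme for no effect and wells lacking enzyme for full effect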
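Test system – truncated SCP-1 phosphatase (76-261aa) · Reagent – Phosphorylated 17-residue peptide substrate · Incubation – 45 min room-temperature reaction, 5 min colour, 30 min stabiliser · Detection – colorimetric phosphate reagent with accelerator and stabiliser, absorbance at 630 nm · Measure – % inhibition at 20 µM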
SUMO1-SIM PPI: alters human SUMO1 binding to SIM partners. SUMO1 binding to a labelled peptide, TR-FRET, 1 h. inhibition, % at 20 µM. P63165. hit rate 0.33% among 360,000; in the data active means inhibition above about 37%
GRK2 inh: blocks RNA aptamer binding to human GRK2. bead flow cytometry, FAM-aptamer displacement from GRK2. inhibition of aptamer binding, % at 10 µM. hit rate 0.59% among 330,000;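 active means inhibition of aptamer binding above 40%, roughly 3 SD of noise, on plates passing a quality check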;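 further: median bead fluorescence of bound FAM aptamer so fluorescent compounds give negative values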
GRK2 CP1: human GRK2 inhibition confirmation, cherry pick 1. shares compounds with GRK2 inh. bead-bound GRK2, FAM-aptamer displacement, flow cytometry. aptamer displacement, % at 10 µM. hit rate 4% among 2,000;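 active means aptamer displacement above 40%, near three times the noise of non-fluorescent compounds, on plates passing quality checks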;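 further: negative values mostly reflect intrinsic compound fluorescence rather than true enhancement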
Aptamer quench SP: aptamer fluorescence quenching in GRK2 counter-screen; shares compounds with GRK2 inh; Carboxyfluorescein RNA aptamer on beads, flow cytometry quenching; stronger effect = lower value; fluorescence response (% of DMSO), % at 10 µM; 2,000 tested, under 10 active; AID 504580;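 active means compounds that quench the bead-bound fluorescent RNA probe, cutting fluorescence to under half of the solvent control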;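 further: counterscreen run without GRK2 so only probe quenching by compound is measured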
GRK2 confirm 2: confirmation of human GRK2 inhibitors binding RNA aptamer site. shares compounds with GRK2 inh. bead-bound GRK2, FAM-aptamer displacement, flow cytometry. inhibition of aptamer binding, % at 10 µM. 360 tested, under 10 active. AID 504782;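 active means inhibition of aptamer binding above 40%, about triple the noise seen with nonglowing compounds, on plates passing quality control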;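 further: negative values mostly come from compounds that fluoresce themselves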
FAM quench SP: quenches fluorescent RNA aptamer, GRK2 hit artifact | shares compounds with GRK2 inh | carboxyfluorescein RNA aptamer beads, flow cytometry quenching; stronger effect = lower value | fluorescence response vs DMSO, % at 10 µM | 360 tested, under 10 active | AID 588494;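 active means response vs DMSO under 50%, meaning signal dropped by over half, treated as fluorescence quencher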;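 further: labelled aptamer on streptavidin beads without GRK2 as a quench counter-screen; 100% = bead fluorescence of DMSO wells and lower means quenching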
The depositor's hits bear a star; nt = no result shown.

SMILES	STEP block	LMPTP inh	DNMT1 block	Scp-1 inhibitor	SUMO1-SIM PPI	GRK2 inh	GRK2 CP1	Aptamer quench SP	others
N#CCCN(C(=O)CSc1nnc(-c2ccncc2)n1C1CC1)c1ccccc1	-2	-2	4	-7	5	0	nt	nt
COc1ccc(CC(=O)NNC(=O)COc2ccc(F)cc2)cc1S(=O)(=O)N1CCOCC1	-2	-1	3	-5	-4	41*	-4	95
CSCCC(NS(=O)(=O)c1ccccc1F)C(=O)NCc1cccs1 (stereo not given)	-2	0	-2	1	-2	61*	1	116
CCOC(=O)Cc1cc(=O)n2[nH]c(C)c(-c3ccc(OC)cc3)c2n1	0	1	0	-2	4	71*	-3	99
C#CCn1c(=O)cc(C)c2ccccc21	-2	0	0	-6	3	47*	2	102
CN(C)CCCN(C(=O)c1ccc(S(=O)(=O)N2CCOCC2)cc1)c1nc2cc3c(cc2s1)OCO3	-2	-4	-2	-5	-7	0	nt	nt
Cc1cc(C)cc(Nc2c(F)c(F)c(F)c(F)c2C(=O)O)c1	3	5	6	-4	0	89*	-2	89
Cc1csc(Nc2nc(N)c(C(=O)Nc3ccccc3)o2)n1	1	0	-1	-16	4	0	nt	nt
CC1CCN(c2nc(/C=C/c3ccccc3)nc3ccccc23)CC1	3	18	1	18	-1	4	nt	nt
CC(=O)CSc1nc2cc3c(cc2cc1C#N)OCCO3	1	2	-9	-3	-23	60*	nt	nt	GRK2 confirm 2=4;FAM quench SP=100
Cc1cccc(-c2nnn3c2nc(NCCc2ccc(S(N)(=O)=O)cc2)c2ccccc23)c1	0	40	42	3	-17	0	nt	nt
CCOc1ccc(OCCC(=O)N2CCc3cc(OC)c(OC)cc3C2)cc1	1	0	0	-15	3	94*	-3	97
COc1ccc(/C=C2\SC(=S)N(N3C(=O)CCC3=O)C2=O)cc1O	1	4	1	-12	-19	1	12	60
Cc1ccc(NC(=S)N2CCC(c3nc4ccccc4s3)CC2)cc1	3	2	-13	4	1	64*	-6	105
CCCC(=O)Nc1ccc(-c2csc(N/N=C\c3ccncc3)n2)cc1	28	1	-15	-1	-9	2	nt	nt
O=C(N/N=C/C=C/c1ccco1)c1cnccn1	1	0	11	5	-6	2	nt	nt
O=C(CCS(=O)(=O)c1ccccc1)Nc1ccccn1	4	0	4	13	-1	76*	2	101
Cc1ccc2nc(/C(C#N)=C\c3ccc([N+](=O)[O-])o3)[nH]c2c1	1	4	2	-3	-34	26	0	109
c1coc(-c2nn3c(-c4ccco4)nnc3s2)c1	-8	0	34	42	9	18	nt	nt
COc1ccc(-c2nc(C#N)c(NCCN(C)C)o2)cc1	0	-2	-3	3	-1	49*	-4	102
COc1cccc(OC(=O)c2ccccc2)c1OC(=O)c1ccccc1	2	3	0	-22	-4	nt	nt	nt
CC1(c2nc3ccccc3cc2C#N)OCCO1	-3	-2	-3	nt	-4	nt	nt	nt
CCCC(=O)NC1=C(C#N)C2(CCCC2)Cc2ccccc21	-2	-1	2	-6	-8	58*	0	94
O=Cc1ccc(-c2ccccc2C(=O)O)o1	-3	2	6	5	-2	5	nt	nt
CCSc1nc2sc3c(c2c(=O)n1CC)CCC3	4	3	15	14	8	3	nt	nt	GRK2 confirm 2=16;FAM quench SP=99
SMILES	STEP block	LMPTP inh	DNMT1 block	Scp-1 inhibitor	SUMO1-SIM PPI	GRK2 inh	GRK2 CP1	Aptamer quench SP	others
N#Cc1ccc(CSc2nnc(NC(=O)c3ccc(=O)[nH]c3)s2)cc1	1	3	-1	-9	5	0	nt	nt
Cc1[nH]n(-c2ccccc2)c(=O)c1N=Nc1cccc([N+](=O)[O-])c1	1	3	-6	10	-18	0	nt	nt
Cc1nn(CC(=O)N(C)Cc2ccc(F)cc2)c(C)c1[N+](=O)[O-]	-1	-1	-1	-3	1	100*	nt	nt	GRK2 confirm 2=7;FAM quench SP=102
CCOc1ccc(OCC(=O)OCC(=O)NNC(=O)c2ccc([N+](=O)[O-])cc2)cc1	-1	-2	2	-7	-27	0	nt	nt
Cc1nc(CN(C)C(=O)c2ccccc2OC2CCN(S(C)(=O)=O)CC2)cs1	-1	-1	2	-4	-4	0	nt	nt
COc1cc(/C=N/NC(=O)c2c(C)nnn2-c2nonc2N)ccc1O	-2	-1	1	2	-12	2	nt	nt
COc1ccc(CNC(=O)COC(=O)c2ccc3c(c2)OCCO3)cc1	2	-2	0	-18	2	58*	-4	104
CNC(=O)c1c(NC(=O)CCS(=O)(=O)c2ccccc2)sc2c1CCN(C(=O)OC)C2	-1	0	-3	-6	2	30	nt	nt	GRK2 confirm 2=13;FAM quench SP=104
Cc1cc2cc(CNC(=O)Nc3cccc(Cl)c3)ccc2n1C	0	4	69*	-12	-45	44*	-11	99
CNC(=O)c1c(NC(=O)CCS(=O)(=O)c2ccc(C)cc2)sc2c1CCN(C(=O)OC)C2	-1	-2	0	-1	3	0	nt	nt	GRK2 confirm 2=12;FAM quench SP=98
Cn1cnc2c(oc3ccccc32)c1=O	0	-1	4	4	1	3	nt	nt
O=c1[nH]c(CN2CCN(C/C=C/c3ccccc3)CC2)nc2ccccc12	1	1	-2	-11	-1	2	nt	nt	GRK2 confirm 2=19;FAM quench SP=98
CC(=O)c1cn(CC(=O)Nc2ccccc2F)c2ccccc12	2	-2	2	-2	1	72*	-6	103

Screens (PubChem BioAssay)
